Published values gathered from unrelated publications.
Protocols differ between the studies behind these lines.
Target: Vascular endothelial growth factor receptor 3 (FLT4, Homo sapiens, UniProt P35916)

| Structure (SMILES) | observed | mode | technique | tested at | endpoint | result |
| --- | --- | --- | --- | --- | --- | --- |
| C[C@@H]1CN(c2cc(-c3n[nH]c4ccc(OC5(C)CC5)cc34)ncn2)C[C@H](C)O1 | cell-free assay | – | competition with immobilised ligand | 0.1 µM | remaining binding | 100% |
| COc1cc2ncnc(Nc3ccc(Oc4ccccc4)c(C)c3C)c2cc1OC | enzyme activity | inhibitor | – | 1 µM | inhibition | 12% |
| Cc1cc(NC(=O)c2cccc3cc(-c4cccc5[nH]nc(N)c45)ccc23)ccc1F | enzyme activity | inhibitor | – | 0.1 µM | activity vs control | 1% |
| O=C(O)c1cc(-c2ccc(C3CCNCC3)cc2)c2ccc(-c3ccc(C(F)(F)F)cc3)cc2c1 | cell-free assay | – | competition with immobilised ligand | 1 µM | remaining binding | 100% |
| Cc1ccc(C(=O)Nc2ccc(CN3CCN(C)CC3)c(C(F)(F)F)c2)cc1C#Cc1cnc2cccnn12 | cell-free assay | – | – | 23.5 nM | remaining signal | 35% |
| Cc1cc(NC(=O)c2cccc(S(F)(F)(F)(F)F)c2)cc(-n2ccn3nc(-c4cccnc4)cc23)c1 | cell-free assay | – | competition with immobilised ligand | 1 µM | remaining binding | 82.3% |
| O=C(Nc1cnn(-c2csc(C(=O)NC3COC3)c2)c1)Nc1ccccc1Cl | enzyme activity | inhibitor | – | 5 µM | remaining activity | 93.5% |
| Cc1ccc(C(=O)NCc2ccsc2)cc1C#Cc1cn(C(C)C)c2ncnc(N)c12 | enzyme activity | inhibitor | – | 1 µM | activity vs control | -1% |
| CCCCN(CCCC)C(=O)CN1C[C@H](c2cc(OC)c3c(c2)OCO3)[C@@H](C(=O)O)[C@@H]1CC(C)(C)CCC | cell-free assay | – | competition with immobilised ligand | 1 µM | remaining binding | 100% |
| O=C1NC(=O)c2cc(Nc3ccc(F)cc3)c(Nc3ccc(F)cc3)cc21 | cell-free assay | – | – | 0.5 µM | remaining signal | 102% |
| Cc1cnc(NC2CCOCC2)nc1-n1cnc(C(=O)NC(CN)c2cc(F)cc(Cl)c2)c1 (centres unmarked) | enzyme activity | inhibitor | radiometric | 1 µM | remaining activity | 107% |
| O=C(Nc1cnn(-c2csc(C(=O)NC3COC3)c2)c1)Nc1c(F)cccc1Cl | enzyme activity | inhibitor | – | 5 µM | remaining activity | 86.2% |
| CC(=O)N1CCC(c2ccc(C(=O)NC(=N)N)cc2C(F)(F)F)CC1 | cell-free assay | – | competition with immobilised ligand | 1 µM | remaining binding | 89% |
| COc1ccc(COc2ccc(Cc3cnc(N)nc3N)cc2OC)cc1 | cell-free assay | – | – | 0.5 µM | remaining signal | 105% |
| CNC(=O)c1cc2c(Oc3ccc(NC(=O)C4(C(=O)Nc5ccc(F)cc5)CC4)cc3)ccnc2cc1OC | enzyme activity | inhibitor | radiometric | 1 µM | inhibition | 102% |
| CC/C(=N\NC(=O)NCc1cccc(O)c1)c1ccc(O)c(C)c1O | enzyme activity | inhibitor | – | 0.1 µM | inhibition | 6.1% |
| COc1cc2c(Nc3ccc(Br)cc3F)ncnc2cc1OCC1CCN(C)CC1 | cell-free assay | – | – | 0.5 µM | remaining signal | 16.1% |
| O=C(O)[C@H]1[C@H](Cn2nnc3ccccc3c2=O)CC[C@@H]1C(=O)c1ccc(OCCC2CCOCC2)cc1 | cell-free assay | – | competition with immobilised ligand | 1 µM | remaining binding | 81% |
| CCN(CC)c1ccc(C2=NNC(=O)CC2C)cc1[N+](=O)[O-] (centres unmarked) | enzyme activity | inhibitor | – | 10 µM | remaining activity | 111% |
| Clc1ccc(Nc2nnc(Cc3ccncc3)c3ccccc23)cc1 | cell-free assay | – | – | 0.5 µM | remaining signal | 62.8% |
